The source of these data is publication PMC4076525 (The Journal of General Physiology, 2014).

Changes are numbered by the printed parent chain. Names and notes keep the numbering of the source.

Data set [1] has as its target T1, FepA (Escherichia coli, UniProt P05825).
T1 sequence (P05825 23-746): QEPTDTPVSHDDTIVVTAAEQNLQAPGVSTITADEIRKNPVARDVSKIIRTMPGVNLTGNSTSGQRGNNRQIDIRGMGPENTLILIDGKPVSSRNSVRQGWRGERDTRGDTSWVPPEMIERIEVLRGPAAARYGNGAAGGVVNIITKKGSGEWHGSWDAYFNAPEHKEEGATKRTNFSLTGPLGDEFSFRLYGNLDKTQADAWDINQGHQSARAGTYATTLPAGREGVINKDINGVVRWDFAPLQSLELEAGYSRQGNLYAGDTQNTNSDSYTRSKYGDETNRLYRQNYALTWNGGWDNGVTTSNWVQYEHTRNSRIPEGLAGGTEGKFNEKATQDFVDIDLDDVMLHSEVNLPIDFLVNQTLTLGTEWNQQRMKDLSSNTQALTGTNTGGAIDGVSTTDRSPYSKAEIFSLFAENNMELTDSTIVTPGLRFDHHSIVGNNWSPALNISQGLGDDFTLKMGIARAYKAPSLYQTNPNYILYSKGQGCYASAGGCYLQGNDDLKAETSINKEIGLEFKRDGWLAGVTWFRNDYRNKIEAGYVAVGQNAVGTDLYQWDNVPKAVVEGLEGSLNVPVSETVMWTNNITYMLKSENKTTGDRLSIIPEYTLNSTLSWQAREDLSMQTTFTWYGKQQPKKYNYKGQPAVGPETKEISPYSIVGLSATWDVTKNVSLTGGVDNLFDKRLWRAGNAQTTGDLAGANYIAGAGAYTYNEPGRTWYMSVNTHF
To be noted: ref Newton et al., 1999; Annamalai et al., 2004; cited from earlier work.

Data set [2] can be described thus: Extent of FeEnt-induced quenching of FM fluorescence in live cells. The class given is cell-based, Escherichia coli. To be noted: 10 nM FeEnt, 2.5 × 10^7 cells/ml, FM-labeled mutants. In short, it runs like this: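 Hosts were tonB+ ΔfepA or ΔtonB ΔfepA E. coli expressing plasmid-borne Cys-substituted FepA, grown in iron-deficient MOPS medium to late log. 10^10 cells were labeled with 5 µM fluorescein-5-maleimide in 50 mM Na2HPO4, 0.9% NaCl, pH 6.5, for 5 min at 37°C. Labeling was quenched with β-mercaptoethanol, and cells were resuspended in PBS with 0.4% glucose. FeEnt was added to 2.5 × 10^7 cells in 3 ml, stirred at 2°C, with emission read at 520 nm.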

Data set [3] in a line: 59FeEnt transport. The class given is cell-based, Escherichia coli. To be noted: for 59FeEnt transport rate compared with wild-type FepA: before fluoresceination; for Transport rate relative to wild-type FepA: FM-modified, TonB-dependent uptake; for Vmax fold lower after fluoresceination: 59FeEnt uptake. In short, it runs like this: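 Cultures were grown in LB with antibiotics, then in iron-deficient MOPS medium to 10^9 cells/ml. Cells were assayed before and after labeling with 5 µM fluorescein-5-maleimide (pH 6.5 phosphate/NaCl buffer, 5 min, 37°C, β-mercaptoethanol stop). Uptake was measured in MOPS medium with 0.4% glucose at 37°C in 10-ml volumes. KM and Vmax came from an enzyme-kinetics equation fit per sample.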

Data set [4] is described as follows: Fluorescence recovery after FeEnt quenching. The class given is cell-based, Escherichia coli. To be noted: after FM modification.
Data set [5] in a line: Rapid-mixing stopped-flow FM quenching during FeEnt binding, OM fragments. Also noted: species or system Escherichia coli. To be noted: biphasic decay.
Data set [6] can be described thus: 59FeEnt binding by cells expressing FepA Cys substitution mutants. Also noted: species or system Escherichia coli. To be noted: read-out: Binding >FM Kd, after modification with FM. An outline of the steps:
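Cells were grown overnight at 37°C in LB with streptomycin (100 µg/ml) and chloramphenicol (20 µg/ml). They were subcultured 1% into iron-deficient MOPS medium and grown 5.5–6 h to 10^9 cells/ml, then labeled with 5 µM fluorescein-5-maleimide at pH 6.5 for 5 min at 37°C. Reactions were stopped with 100 mM β-mercaptoethanol. Binding ran at 0°C in 10-ml volumes, and Kd and capacity came from a bound-versus-total fit.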

Data set [7] can be described thus: Rapid-mixing stopped-flow FM quenching during FeEnt binding, live bacteria. Details: species or system Escherichia coli. To be noted: live bacteria expressing FepAT216C-FM. An outline of the steps: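 Live, highly fluorescein-maleimide-labeled bacteria expressing the Cys-substituted FepA were rapid-mixed with FeEnt in a stopped-flow chamber, with emission quenching recorded at 520 nm. Rate constants, with standard errors, came from exponential decay fits (A(t) = A0e^−kt + offset). Half-times were calculated as −ln 0.5/k.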

As for `O=C(N[C@H]1COC(=O)[C@@H](NC(=O)c2cccc([O-])c2[O-])COC(=O)[C@@H](NC(=O)c2cccc([O-])c2[O-])COC1=O)c1cccc([O-])c1[O-].[Fe+3]` [FeEnt, ferric enterobactin], the FeEnt turnover number in data set [1] was around 0.03 s⁻¹.

B1: S275C: E. coli FepA with Cys substitution at S275, surface loop 3 (protein, UniProt P05825 23-746, looked up, variant S275C)
Ferrienterobactin receptor: T1 sequence (P05825 23-746) with S275C
Turning to B1, the “Quenching of FM emissions by FeEnt binding” value (from here on “Quenching of FM emissions”) in data set [2] was “unaffected by FeEnt”.

B2: A322C (protein, UniProt P05825 23-746, looked up, variant A322C)
Ferrienterobactin receptor: T1 sequence (P05825 23-746) with A322C
For the molecule B2, in data set [3], the “59FeEnt transport rate compared with wild-type FepA” value is reported as “about half that rate”.

B3: T550C (protein, UniProt P05825 23-746, looked up, variant T550C)
Ferrienterobactin receptor: T1 sequence (P05825 23-746) with T550C
Consider B3, for which, in data set [4], the “Increase of fluorescence recovery time compared with S271C-FM” value (“Increase of fluorescence recovery time” below) is reported as 10 fold.

B4: A698C-FM: FepA A698C labeled with fluorescein-5-maleimide (FM) (conjugate, UniProt P05825 23-746, looked up, variant A698C)
Ferrienterobactin receptor: T1 sequence (P05825 23-746) with A698C
modifications: fluorescein-5-maleimide label
For B4, the “Transport rate relative to wild-type FepA” value in data set [3] was determined as 90%.

B5: S490C (protein, UniProt P05825 23-746, looked up, variant S490C)
Ferrienterobactin receptor: T1 sequence (P05825 23-746) with S490C
As for B5, the “59FeEnt transport rate compared with wild-type FepA” value in data set [3] is listed as “about half that rate”. Moreover, the “Increase of fluorescence recovery time” value in data set [4] was determined as 10 fold.

B6: A383C-FM: FepA A383C labeled with fluorescein-5-maleimide (FM) (conjugate, UniProt P05825 23-746, looked up, variant A383C)
Ferrienterobactin receptor: T1 sequence (P05825 23-746) with A383C
modifications: fluorescein-5-maleimide label
For the molecule B6, the “Vmax fold lower after fluoresceination” value in data set [3] is on record as 3–10 fold.

B7: S271C-FM (conjugate, UniProt P05825 23-746, looked up, variant S271C)
Ferrienterobactin receptor: T1 sequence (P05825 23-746) with S271C
modifications: fluorescein-5-maleimide label
Regarding B7, in data set [3], the “Transport rate relative to wild-type FepA” value is recorded as 65%.

B8: S271C (protein, UniProt P05825 23-746, looked up, variant S271C)
Ferrienterobactin receptor: T1 sequence (P05825 23-746) with S271C
As for B8, the “k (SE), second kinetic phase” value in data set [5] is given as 0.31 (0.04) s^−1.

B9: S490C-FM: FepA S490C labeled with fluorescein-5-maleimide (FM) (conjugate, UniProt P05825 23-746, looked up, variant S490C)
Ferrienterobactin receptor: T1 sequence (P05825 23-746) with S490C
modifications: fluorescein-5-maleimide label
A word on the Km: it is the substrate concentration at which the rate is half of its maximum. The term Kd denotes the concentration at which binding is half-saturated. With B9, the “Vmax fold lower after fluoresceination” value in data set [3] is reported as 3–10 fold. Besides, in data set [3] (read-out: Transport >FM KM, 59FeEnt, 37°C, after modification with FM), the Km amounted to 0.057 µM. Besides, in data set [6], the Kd amounted to 90 nM. Further, the “Quenching of FM emissions” value in data set [2] amounted to 30%.

B10: A383C (protein, UniProt P05825 23-746, looked up, variant A383C)
Ferrienterobactin receptor: T1 sequence (P05825 23-746) with A383C
As for B10, the “59FeEnt transport rate compared with wild-type FepA” value in data set [3] was “about half that rate”. Further, the “Increase of fluorescence recovery time” value in data set [4] worked out at 10 fold.

B11: T550C-FM: FepA T550C labeled with fluorescein-5-maleimide (FM) (conjugate, UniProt P05825 23-746, looked up, variant T550C)
Ferrienterobactin receptor: T1 sequence (P05825 23-746) with T550C
modifications: fluorescein-5-maleimide label
With B11, the “Vmax fold lower after fluoresceination” value in data set [3] is given as 3–10 fold.

B12: T216C (protein, UniProt P05825 23-746, looked up, variant T216C)
Ferrienterobactin receptor: T1 sequence (P05825 23-746) with T216C
For B12, the “k (SE), rate of FM quenching” value in data set [7] is listed as 1.08 (0.08) s^−1. The “Quenching of FM emissions” value in data set [2] is given as above 60%.

B13: fepA+: wild-type E. coli FepA, outer membrane ferric enterobactin transporter, expressed from pHSG575 plasmid (protein, UniProt P05825 23-746, looked up)
Ferrienterobactin receptor: T1 sequence (P05825 23-746)
Turning to B13, the “Transport <FM Vmax” value in data set [3] (59FeEnt, 37°C, before modification with FM, listed as wild-type FepA) was around 100 pMol/min/10^9 cells.

B14: A698C (protein, UniProt P05825 23-746, looked up, variant A698C)
Ferrienterobactin receptor: T1 sequence (P05825 23-746) with A698C
For the molecule B14, the “Quenching of FM emissions” value in data set [2] is on record as above 60%.

B15: A322C-FM: FepA A322C labeled with fluorescein-5-maleimide (FM) (conjugate, UniProt P05825 23-746, looked up, variant A322C)
Ferrienterobactin receptor: T1 sequence (P05825 23-746) with A322C
modifications: fluorescein-5-maleimide label
As to B15, the “Vmax fold lower after fluoresceination” value in data set [3] is listed as 3–10 fold. Also, in data set [2], the “Quenching of FM emissions” value is listed as “similarly quenched”.
